{"source": "ChEMBL document CHEMBL4706575", "about": "“Nonpeptidic quinazolinone derivatives as dual nucleotide-binding oligomerization domain-like receptor 1/2 antagonists for adjuvant cancer chemotherapy” (Eur J Med Chem, 2020)", "key": {"[1]": {"test": "Half life in mouse liver microsomes at 1.25 uM preincubated for 5 mins followed by NADPH generating system addition and measured for 120 mins by LC-MS/MS analysis", "format": "ADME, Microsome", "outline": "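Mouse liver microsomes (1.25 mg/mL protein) in 100 mM phosphate pH 7.4 with 1.25 µM compound, preincubated 5 min at 37 °C. Reaction started with NADPH-generating system (1 mM NADP, 10 mM MgCl2, 10 mM G6P, 0.5 U/mL G6PDH). Sampled at 0–120 min, quenched with MeOH/ACN 1:1, analysed by LC-MS/MS.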"}, "[2]": {"biological_target": "T1, Nucleotide-binding oligomerization domain-containing protein 2 (Homo sapiens, UniProt Q9HC29)", "T1 sequence (Q9HC29 whole entry, the tested form may be a part)": "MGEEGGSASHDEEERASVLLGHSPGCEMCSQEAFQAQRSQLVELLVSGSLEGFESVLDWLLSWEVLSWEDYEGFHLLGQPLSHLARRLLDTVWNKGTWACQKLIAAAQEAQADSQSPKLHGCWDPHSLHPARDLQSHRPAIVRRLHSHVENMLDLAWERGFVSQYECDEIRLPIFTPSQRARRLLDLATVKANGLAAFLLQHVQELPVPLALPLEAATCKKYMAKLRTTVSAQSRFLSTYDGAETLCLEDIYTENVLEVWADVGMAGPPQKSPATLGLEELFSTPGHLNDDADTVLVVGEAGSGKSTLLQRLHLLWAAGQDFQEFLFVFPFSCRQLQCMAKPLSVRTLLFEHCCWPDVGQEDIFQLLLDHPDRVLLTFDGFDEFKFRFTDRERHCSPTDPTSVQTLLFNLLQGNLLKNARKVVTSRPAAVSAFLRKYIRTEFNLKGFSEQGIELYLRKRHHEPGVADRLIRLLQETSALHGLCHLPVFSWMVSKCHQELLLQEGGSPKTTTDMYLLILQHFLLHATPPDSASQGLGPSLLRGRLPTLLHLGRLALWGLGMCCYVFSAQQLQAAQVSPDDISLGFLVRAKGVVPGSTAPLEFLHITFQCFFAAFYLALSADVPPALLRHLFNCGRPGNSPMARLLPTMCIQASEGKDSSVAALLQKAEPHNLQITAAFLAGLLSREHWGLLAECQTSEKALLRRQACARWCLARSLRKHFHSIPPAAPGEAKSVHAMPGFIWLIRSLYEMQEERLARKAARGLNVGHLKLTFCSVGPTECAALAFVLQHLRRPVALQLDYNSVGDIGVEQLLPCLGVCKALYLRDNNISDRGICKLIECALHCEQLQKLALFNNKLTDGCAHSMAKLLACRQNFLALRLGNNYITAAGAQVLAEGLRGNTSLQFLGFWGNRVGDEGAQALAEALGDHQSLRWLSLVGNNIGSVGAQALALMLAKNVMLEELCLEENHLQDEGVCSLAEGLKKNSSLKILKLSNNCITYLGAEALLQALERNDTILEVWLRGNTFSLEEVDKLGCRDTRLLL", "test": "Antagonist activity at NOD2 in human THP-1 cells assessed as inhibition of MDP-induced increase in IKKalpha/beta phosphorylation preincubated for 1 hr followed by MDP addition and measured after 30 mins by Western blot analysis", "format": "cell-based", "conditions": "filed as antagonist, dose 1-10 µM, time 1.5 hrs", "outline": "(§1)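 Serum-starved THP-1 cells pretreated with compound (1.0 or 10 µM) or without for 1 h. Then C12-iE-DAP 500 ng/mL (NOD1) or MDP (NOD2) for 30 min. Lysed in cold whole-cell buffer. Western blot for IκBα and for total and phospho RIP2, IKKα/β, p65, JNK, p38 and ERK1/2. β-actin as loading control.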"}, "[3]": {"biological_target": "T2, Nucleotide-binding oligomerization domain-containing protein 1 (Homo sapiens) (UniProt Q9Y239)", "T2 sequence (whole entry)": "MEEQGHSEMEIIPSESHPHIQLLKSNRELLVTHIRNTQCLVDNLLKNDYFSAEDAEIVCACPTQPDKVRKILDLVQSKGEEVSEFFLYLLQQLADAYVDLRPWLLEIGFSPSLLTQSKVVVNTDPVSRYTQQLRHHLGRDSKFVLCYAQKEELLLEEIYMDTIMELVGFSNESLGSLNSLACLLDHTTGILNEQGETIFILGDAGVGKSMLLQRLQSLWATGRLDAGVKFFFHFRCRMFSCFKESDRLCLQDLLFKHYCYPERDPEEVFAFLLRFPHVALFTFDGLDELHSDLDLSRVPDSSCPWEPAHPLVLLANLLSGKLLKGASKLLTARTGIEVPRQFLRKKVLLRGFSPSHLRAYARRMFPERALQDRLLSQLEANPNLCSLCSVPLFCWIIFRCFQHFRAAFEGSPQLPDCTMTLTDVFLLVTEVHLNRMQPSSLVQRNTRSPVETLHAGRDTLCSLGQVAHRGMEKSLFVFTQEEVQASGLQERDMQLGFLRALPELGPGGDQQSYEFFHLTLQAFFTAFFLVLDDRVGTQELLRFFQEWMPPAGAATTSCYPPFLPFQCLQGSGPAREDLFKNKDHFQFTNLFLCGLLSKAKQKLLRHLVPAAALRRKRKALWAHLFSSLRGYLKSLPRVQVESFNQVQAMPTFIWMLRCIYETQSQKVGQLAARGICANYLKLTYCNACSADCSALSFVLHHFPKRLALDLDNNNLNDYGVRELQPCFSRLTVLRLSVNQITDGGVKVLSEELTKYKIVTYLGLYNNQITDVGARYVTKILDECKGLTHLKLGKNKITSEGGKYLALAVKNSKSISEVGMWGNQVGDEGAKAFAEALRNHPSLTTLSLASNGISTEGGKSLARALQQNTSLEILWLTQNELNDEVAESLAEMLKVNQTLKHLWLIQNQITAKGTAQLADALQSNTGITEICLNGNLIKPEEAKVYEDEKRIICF", "test": "(§2) Antagonist activity at NOD1 in HEK-Blue hNOD1 cells assessed as inhibition of C12-iE-DAP-induced NFkappaB activation-mediated SEAP release preincubated for 3 hrs followed by C12-iE-DAP addition and measured after 20 hrs by spectrophotometric method", "format": "cell-based", "conditions": "filed as antagonist, time 23.0 hrs"}, "[4]": {"biological_target": "T3, Nucleotide-binding oligomerization domain-containing protein 1 (Homo sapiens, UniProt Q9Y239)", "T3 sequence (Q9Y239 whole entry)": "T2 sequence (whole entry)", "test": "as §2", "format": "cell-based"}, "[5]": {"biological_target": "T2, Nucleotide-binding oligomerization domain-containing protein 1 (Homo sapiens)", "test": "Antagonist activity at NOD1 in human THP-1 cells assessed as inhibition of C12-iE-DAP-induced increase in p65 phosphorylation at 1 to 10 uM preincubated for 1 hr followed by C12-iE-DAP addition and measured after 30 mins by Western blot analysis", "format": "cell-based", "conditions": "filed as antagonist, dose 1-10 µM, time 1.5 hrs", "outline": "as §1"}, "[6]": {"biological_target": "T1, Nucleotide-binding oligomerization domain-containing protein 2", "test": "Antagonist activity at NOD2 in HEK-Blue hNOD2 cells assessed as inhibition of MDP-induced NFkappaB activation-mediated SEAP release preincubated for 3 hrs followed by MDP addition and measured after 20 hrs by spectrophotometric method", "format": "cell-based", "outline": "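HEK-Blue hNOD2 cells preincubated 3 h with a range of concentrations, then MDP 100 ng/mL for 20 h. SEAP quantified. SRB assay run to exclude cytotoxicity. IC50 by nonlinear semi-logarithmic fit, mean ± SD, n = 3.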"}, "[7]": {"test": "Toxicity in mouse B16-F10 cells implanted C57BL/6 mouse assessed as change in body weight at 50 mg/kg, iv administered every other day for 15 days", "format": "organism-based", "conditions": "in vivo, 360 h, time 15 day"}, "[8]": {"biological_target": "T2, Nucleotide-binding oligomerization domain-containing protein 1 (Homo sapiens)", "test": "Antagonist activity at NOD1 in human THP-1 cells assessed as inhibition of C12-iE-DAP-induced increase in RIP2 phosphorylation at 1 to 10 uM preincubated for 1 hr followed by C12-iE-DAP addition and measured after 30 mins by Western blot analysis", "format": "cell-based", "conditions": "filed as antagonist, dose 1-10 µM, time 1.5 hrs", "outline": "as §1"}, "[9]": {"biological_target": "T2, Nucleotide-binding oligomerization domain-containing protein 1 (Homo sapiens)", "test": "Antagonist activity at NOD1 in human THP-1 cells assessed as inhibition of C12-iE-DAP-induced increase in p38 phosphorylation at 1 to 10 uM preincubated for 1 hr followed by C12-iE-DAP addition and measured after 30 mins by Western blot analysis", "format": "cell-based", "conditions": "filed as antagonist, dose 1-10 µM, time 1.5 hrs", "outline": "as §1"}, "[10]": {"biological_target": "T2, Nucleotide-binding oligomerization domain-containing protein 1 (Homo sapiens)", "test": "Antagonist activity at NOD1 in human THP-1 cells assessed as inhibition of C12-iE-DAP-induced TNFalpha mRNA expression preincubated for 1 hr followed by C12-iE-DAP addition and measured after 90 mins by qRT-PCR analysis", "format": "cell-based", "conditions": "filed as antagonist, dose 1-10 µM, time 150.0 min", "outline": "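THP-1 cells in RPMI-1640 with 10% FBS, treated with compound (1.0 or 10 µM) or vehicle for 1 h. Then stimulated 90 min with C12-iE-DAP 500 ng/mL (NOD1) or MDP (NOD2). IL-6, TNF-α and IL-8 mRNA measured by qRT-PCR. Mean ± SD, n = 6, two-tailed t-test.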"}, "[11]": {"biological_target": "T1, Nucleotide-binding oligomerization domain-containing protein 2", "test": "Antagonist activity at NOD2 in human THP-1 cells assessed as inhibition of MDP-induced increase in p65 phosphorylation preincubated for 1 hr followed by MDP addition and measured after 30 mins by Western blot analysis", "format": "cell-based", "conditions": "filed as antagonist, dose 1-10 µM, time 1.5 hrs", "outline": "as §1"}, "[12]": {"biological_target": "T2, Nucleotide-binding oligomerization domain-containing protein 1 (Homo sapiens)", "test": "Antagonist activity at NOD1 in human THP-1 cells assessed as inhibition of C12-iE-DAP-induced IkappaBalpha degradation at 1 to 10 uM preincubated for 1 hr followed by C12-iE-DAP addition and measured after 30 mins by Western blot analysis", "format": "cell-based", "conditions": "filed as antagonist, dose 1-10 µM, time 1.5 hrs", "outline": "as §1"}, "[13]": {"biological_target": "T1, Nucleotide-binding oligomerization domain-containing protein 2", "test": "Antagonist activity at NOD2 in human THP-1 cells assessed as inhibition of MDP-induced increase in p38 phosphorylation preincubated for 1 hr followed by MDP addition and measured after 30 mins by Western blot analysis", "format": "cell-based", "conditions": "filed as antagonist, dose 1-10 µM, time 1.5 hrs", "outline": "as §1"}}, "note": "Active and inactive are the calls of the source. The calls are words filed in the database; no cut-off is given here."}
{"molecule": "O=C(NCCCOc1ccc(C(F)(F)F)cc1)c1cc2ncn(CC(=O)N3CCCC(F)(F)C3)c(=O)c2cc1-c1cccc(Cl)c1", "values": [{"measurement": "half-life at 1.25 µM", "setting": "[1]", "value": 1.13, "unit": "h"}, {"measurement": "inhibition", "setting": "[2]", "value": "Dose-dependent effect"}, {"measurement": "inhibition", "setting": "[3]", "value": "Dose-dependent effect"}, {"measurement": "IC50", "setting": "[4]", "value": 1130, "unit": "nM"}, {"measurement": "inhibition", "setting": "[5]", "value": "Active"}, {"measurement": "IC50", "setting": "[6]", "value": 770, "unit": "nM"}, {"measurement": "inhibition", "setting": "[6]; filed as antagonist, time 23.0 hrs", "value": "Dose-dependent effect"}, {"measurement": "Activity", "setting": "[7]", "value": "Non-Toxic"}, {"measurement": "inhibition", "setting": "[8]", "value": "Active"}, {"measurement": "inhibition", "setting": "[9]", "value": "Active"}, {"measurement": "inhibition", "setting": "[10]", "value": "Dose-dependent effect"}, {"measurement": "inhibition", "setting": "[11]", "value": "Dose-dependent effect"}, {"measurement": "inhibition", "setting": "[12]", "value": "Active"}, {"measurement": "inhibition", "setting": "[13]", "value": "Dose-dependent effect"}]}
